Experimental data as given in ChEMBL document CHEMBL1154372, “Steroidal sapogenins and glycosides from the rhizomes of Dioscorea bulbifera” (J Nat Prod, 2009).
Active and inactive are the calls of the source. No cut-off for these calls is given here.

Tested on: SMMC-7721
Experiment: Growth inhibition of human SMMC7721 cells after 48 hrs by MTT assay
Type: functional, cell-based
Details: SMMC-7721, 48 h
Summary of the method: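 SMMC7721 human hepatocellular carcinoma cells were kept in DMEM with 10% fetal calf serum at 37 °C and 5% CO2, and passaged twice weekly to stay in log growth. After 24 h at 7500 cells per well, compounds were added at various concentrations for 48 h, in triplicate. Viability was read as MTT formazan dissolved in DMSO, at 570 nm. IC50 determined; 10-hydroxycamptothecin served as positive control.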

Row | Structure (SMILES) | IC50
1 | C[C@@H]1CC[C@@]2(OC1)O[C@H]1C[C@H]3[C@@H]4CCC5=C[C@@H](O[C@@H]6O[C@H](CO)[C@@H](O)[C@H](O[C@@H]7O[C@@H](C)[C@H](O)[C@@H](O)[C@H]7O)[C@H]6O[C@@H]6O[C@@H](C)[C@H](O)[C@@H](O)[C@H]6O)CC[C@]5(C)[C@H]4CC[C@]3(C)[C@@]1(O)[C@@H]2C | 4540 nM
2 | CC[C@@]1(O)C(=O)OCc2c1cc1n(c2=O)Cc2cc3cc(O)ccc3nc2-1 [HYDROXYCAMPTOTHECIN] | 140 nM

Tested on: Bel-7402
Experiment: Cytotoxicity against human Bel7402 cells at 10 uM after 48 hrs by MTT assay
Type: functional
Details: not given
Summary of the method: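 Bel-7402 human hepatocellular carcinoma cells were grown in DMEM with 10% fetal calf serum at 37 °C under 5% CO2 and subcultured twice weekly. Cells were seeded at 7500 per well and, after 24 h, compound was added at 10 µM. After 48 h exposure in triplicate, MTT was added, formazan was dissolved in DMSO and absorbance was read at 570 nm. The value is % inhibition.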

Row | Structure (SMILES) | Activity
3 | C[C@@H]1[C@@]2(CC[C@](C)(O)CO2)O[C@H]2C[C@H]3[C@@H]4CCC5=CC(=O)CC[C@]5(C)[C@H]4CC[C@]3(C)[C@]21O | inactive
4 | C[C@@H]1[C@@]2(CC[C@@](C)(CO)O2)O[C@H]2C[C@H]3[C@@H]4C=CC5=CC(=O)CC[C@]5(C)[C@H]4CC[C@]3(C)[C@]21O | inactive
5 | C[C@@H]1[C@@]2(CC[C@@](C)(CO)O2)O[C@H]2C[C@H]3[C@@H]4CCC5=CC(=O)CC[C@]5(C)[C@H]4CC[C@]3(C)[C@]21O | inactive
6 | C[C@@H]1O[C@@H](O[C@H]2[C@H](O[C@H]3CC[C@@]4(C)C(=CC[C@@H]5[C@@H]4CC[C@@]4(C)[C@H]5C[C@@H]5O[C@]6(CC[C@](C)(O)CO6)[C@@H](C)[C@@]54O)C3)O[C@H](CO)[C@@H](O)[C@@H]2O[C@@H]2O[C@@H](C)[C@H](O)[C@@H](O)[C@H]2O)[C@H](O)[C@H](O)[C@H]1O | inactive
7 | C/C(C(=O)CC[C@@H](C)CO)=C1/C(=O)C[C@H]2[C@@H]3CCC4=C[C@@H](O[C@@H]5O[C@H](CO)[C@@H](O)[C@H](O[C@@H]6O[C@@H](C)[C@H](O)[C@@H](O)[C@H]6O)[C@H]5O[C@@H]5O[C@@H](C)[C@H](O)[C@@H](O)[C@H]5O)CC[C@]4(C)[C@H]3CC[C@]12C | inactive
8 | C[C@@H]1CC[C@@]2(OC1)O[C@H]1C[C@H]3[C@@H]4CCC5=C[C@@H](O[C@@H]6O[C@H](CO)[C@@H](O)[C@H](O[C@@H]7O[C@@H](C)[C@H](O)[C@@H](O)[C@H]7O)[C@H]6O[C@@H]6O[C@@H](C)[C@H](O)[C@@H](O)[C@H]6O)CC[C@]5(C)[C@H]4CC[C@]3(C)[C@@]1(O)[C@@H]2C | 99.1%
9 | C[C@@H]1CC[C@@]2(OC1)O[C@H]1C[C@H]3[C@@H]4CCC5=CC(=O)CC[C@]5(C)[C@H]4CC[C@]3(C)[C@@]1(O)[C@@H]2C | inactive
10 | C[C@@H]1O[C@@H](O[C@@H]2[C@@H](O)[C@H](O[C@H]3CC[C@@]4(C)C(=CC[C@@H]5[C@@H]4CC[C@@]4(C)[C@H]5C[C@@H]5O[C@]6(CC[C@](C)(O)CO6)[C@@H](C)[C@@]54O)C3)O[C@H](CO)[C@H]2O)[C@H](O)[C@H](O)[C@H]1O | inactive
